{"source": "ChEMBL document CHEMBL4619820", "about": "“Development of Novel AKR1C3 Inhibitors as New Potential Treatment for Castration-Resistant Prostate Cancer” (J Med Chem, 2020)", "key": {"[1]": {"molecular_target": "T1, Aldo-keto reductase family 1 member C3 (Homo sapiens) (UniProt P42330)", "T1 sequence (whole entry)": "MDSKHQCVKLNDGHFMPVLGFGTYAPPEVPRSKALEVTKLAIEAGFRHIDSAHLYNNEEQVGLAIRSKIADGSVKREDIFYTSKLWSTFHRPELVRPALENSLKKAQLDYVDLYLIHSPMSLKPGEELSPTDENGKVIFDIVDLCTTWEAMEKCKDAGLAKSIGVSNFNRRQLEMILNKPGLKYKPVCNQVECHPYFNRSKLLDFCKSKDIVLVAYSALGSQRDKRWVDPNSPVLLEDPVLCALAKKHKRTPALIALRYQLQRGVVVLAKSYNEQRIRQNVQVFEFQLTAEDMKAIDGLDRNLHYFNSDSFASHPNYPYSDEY", "experiment": "Inhibition of AKR1C3 in human 22Rv1 cells assessed as as reduction in AR nuclear translocation at 10 to 20 uM pre-incubated for 2 hrs in absence of finasteride by Western blot analysis", "format": "cell-based", "details": "CWR22R"}, "[2]": {"molecular_target": "T1, Aldo-keto reductase family 1 member C3 (Homo sapiens)", "experiment": "Inhibition of AKR1C3 in human 22Rv1 cells assessed as potentiation of enzalutamide-induced apoptosis by measuring increase in cleaved PARP level at 10 uM pre-incubated for 2 hrs before addition of pregnenolone for 24 hrs by Western blot analysis", "format": "cell-based", "details": "CWR22R", "outline": "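Apoptotic markers in 22Rv1: 2 h pretreatment with or without 10 μM inhibitor and/or 50 μM enzalutamide, then 24 h 20 nM pregnenolone; Bax/Bcl-2 ratio as percent of control; cleaved caspase-3 also by immunofluorescence with DAPI.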"}, "[3]": {"molecular_target": "T1, Aldo-keto reductase family 1 member C3 (Homo sapiens)", "experiment": "Inhibition of AKR1C3 in human 22Rv1 cells assessed as potentiation of abiraterone-induced apoptosis by measuring increase in Bax level at 10 uM pre-incubated for 2 hrs before addition of pregnenolone for 24 hrs by Western blot analysis", "format": "cell-based", "details": "CWR22R"}, "CWR22R [4]": {"test_system": "CWR22R", "experiment": "Inhibition of pregnenolone-induced cell cell cycle changes in human 22Rv1 cells assessed as reduction in S phase accumulation at 10 uM pre-incubated for 2 hrs before pregnenolone stimulation for 24 hrs by propidium iodide staining based flow cytometry", "format": "functional", "outline": "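Cell cycle in 22Rv1: 2 h pretreatment with or without 10 μM inhibitor, then 24 h with 20 nM pregnenolone; G0/G1, S and G2/M fractions determined by flow cytometry.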"}, "[5]": {"molecular_target": "T1, Aldo-keto reductase family 1 member C3 (Homo sapiens)", "experiment": "Inhibition of AKR1C3 in human 22Rv1 cells assessed as potentiation of abiraterone-induced apoptosis by measuring increase in DNA fragmentation at 10 uM pre-incubated for 2 hrs before addition of pregnenolone for 24 hrs by ethidium bromide staining based DNA agarose gel electrophores method", "format": "cell-based", "details": "CWR22R"}, "PC-3": {"test_system": "PC-3", "experiment": "Inhibition of cell proliferation of human PC3 cells at 10 to 20 uM incubated for 72 hrs by alamar blue assay", "format": "functional, cell-based", "outline": "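PC3 cells (AKR1C3-positive, AR-negative) grown 72 h with or without inhibitor; growth curves of viable cell number compared with inhibitor-free cells.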"}, "CWR22R [6]": {"test_system": "CWR22R", "experiment": "Effect on AKR1C3 gene expression in human 22Rv1 cells at 10 uM incubated for 24 hrs by semiquantitative RT-PCR analysis", "format": "functional, cell-based"}, "[7]": {"molecular_target": "T1, Aldo-keto reductase family 1 member C3 (Homo sapiens)", "experiment": "Inhibition of AKR1C3 in human 22Rv1 cells assessed as as reduction in AR nuclear translocation at 10 pre-incubated for 2 hrs before 4AD addition for 24 hrs by Western blot analysis", "format": "cell-based", "details": "CWR22R", "outline": "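22Rv1 cells pretreated 2 h with or without 10 μM inhibitor, then exposed 24 h to 10 nM 4AD; nuclear AR measured by Western blot of cell extracts, normalized to Lamin A+C, as percent of control.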"}, "[8]": {"experiment": "Toxicity in Balb/c nu/nu athymic mouse xenografted with human 22Rv1 cells assessed as effect on lung histology at 100 mg/kg, ip dosed twice per week for 6 weeks by H and E staining dependent light microscopy based histopathological analysis", "format": "organism-based, CWR22R", "details": "in vivo, 1008 h", "outline": "(§1)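 Mice carrying 22Rv1 xenografts were dosed intraperitoneally, with vehicle controls n=15 and treated groups n=10. Tissue sections of kidney, liver and lung were stained with hematoxylin and eosin and examined by light microscopy at ×40 magnification for histopathological changes.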"}, "CWR22R [9]": {"test_system": "CWR22R", "experiment": "Antitumor activity against human 22Rv1 cells xenografted in Balb/c nu/nu athymic mouse assessed as reduction in tumor volume at 100 mg/kg, ip dosed twice per week for 6 weeks", "format": "functional, organism-based", "outline": "(§2)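 22Rv1 xenograft mice dosed intraperitoneally with vehicle (control, n=15), 50 mg/kg (n=10) or 100 mg/kg (n=10); tumor size followed over time; body weights recorded.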"}, "CWR22R [10]": {"test_system": "CWR22R", "experiment": "Antitumor activity against human 22Rv1 cells xenografted in Balb/c nu/nu athymic mouse assessed as increase in necrotic region in tumor tissue at 100 mg/kg, ip dosed twice per week for 6 weeks by H and E staining dependent light microscopy based histopathological analysis", "format": "functional, organism-based", "outline": "(§3)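 Tumor tissue, plus liver, kidney and lung, from xenografted mice given ip 50 or 100 mg/kg; sections stained with hematoxylin and eosin and examined at ×40 for necrotic areas.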"}, "[11]": {"experiment": "Toxicity in Balb/c nu/nu athymic mouse xenografted with human 22Rv1 cells assessed as effect on body weight at 100 mg/kg, ip dosed twice per week for 6 weeks […]", "format": "organism-based, CWR22R", "details": "in vivo, 1008 h", "outline": "(§4)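 Mice carrying 22Rv1 xenografts received intraperitoneal injections. The vehicle control group had n=15 and each treated dose group had n=10. Average body weights were compared between treated and vehicle-control mice.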"}, "[12]": {"experiment": "Toxicity in Balb/c nu/nu athymic mouse xenografted with human 22Rv1 cells assessed as effect on liver histology at 100 mg/kg, ip dosed twice per week for 6 weeks by H and E staining dependent light microscopy based histopathological analysis", "format": "organism-based, CWR22R", "details": "in vivo, 1008 h", "outline": "as §1"}, "[13]": {"experiment": "Toxicity in Balb/c nu/nu athymic mouse xenografted with human 22Rv1 cells assessed as effect on kidney histology at 100 mg/kg, ip dosed twice per week for 6 weeks by H and E staining dependent light microscopy based histopathological analysis", "format": "organism-based, CWR22R", "details": "in vivo, 1008 h", "outline": "as §1"}, "CWR22R [14]": {"test_system": "CWR22R", "experiment": "Antitumor activity against human 22Rv1 cells xenografted in Balb/c nu/nu athymic mouse assessed as increase in necrotic region in tumor tissue at 50 mg/kg, ip dosed twice per week for 6 weeks by H and E staining dependent light microscopy based histopathological analysis", "format": "functional, organism-based", "outline": "as §3"}, "[15]": {"experiment": "Toxicity in Balb/c nu/nu athymic mouse xenografted with human 22Rv1 cells assessed as effect on kidney histology at 50 mg/kg, ip dosed twice per week for 6 weeks by H and E staining dependent light microscopy based histopathological analysis", "format": "organism-based, CWR22R", "details": "in vivo, 1008 h", "outline": "as §1"}, "[16]": {"experiment": "Toxicity in Balb/c nu/nu athymic mouse xenografted with human 22Rv1 cells assessed as effect on body weight at 50 mg/kg, ip dosed twice per week for 6 weeks by H and E staining dependent light microscopy based histopathological analysis", "format": "organism-based, CWR22R", "details": "in vivo, 1008 h", "outline": "as §4"}, "[17]": {"experiment": "Toxicity in Balb/c nu/nu athymic mouse xenografted with human 22Rv1 cells assessed as effect on lung histology at 50 mg/kg, ip dosed twice per week for 6 weeks by H and E staining dependent light microscopy based histopathological analysis", "format": "organism-based, CWR22R", "details": "in vivo, 1008 h", "outline": "as §1"}, "CWR22R [18]": {"test_system": "CWR22R", "experiment": "Antitumor activity against human 22Rv1 cells xenografted in Balb/c nu/nu athymic mouse assessed as reduction in tumor volume at 50 mg/kg, ip dosed twice per week for 6 weeks", "format": "functional, organism-based", "outline": "as §2"}, "[19]": {"experiment": "Toxicity in Balb/c nu/nu athymic mouse xenografted with human 22Rv1 cells assessed as effect on liver histology at 50 mg/kg, ip dosed twice per week for 6 weeks by H and E staining dependent light microscopy based histopathological analysis", "format": "organism-based, CWR22R", "details": "in vivo, 1008 h", "outline": "as §1"}}, "note": "Calls of active or inactive are those of the source. The calls are words filed in the database; no cut-off is given here."}
{"smiles": "N=c1oc2c(O)cccc2cc1C(=O)Nc1ccc(F)cc1", "values": [{"measurement": "inhibition", "setting": "[1]", "value": "Active"}, {"measurement": "inhibition", "setting": "[2]", "value": "Active"}, {"measurement": "inhibition", "setting": "[3]", "value": "Active"}, {"measurement": "inhibition", "setting": "CWR22R [4]", "value": "Active"}, {"measurement": "inhibition", "setting": "[5]", "value": "Active"}, {"measurement": "inhibition", "setting": "PC-3", "value": "Active"}, {"measurement": "Activity", "setting": "CWR22R [6]", "value": "inactive"}, {"measurement": "inhibition", "setting": "[7]", "value": "Active"}]}
{"smiles": "CCc1cccc(NC(=O)c2cc3cccc(O)c3oc2=N)c1", "values": [{"measurement": "Activity", "setting": "[8]", "value": "Non-Toxic"}, {"measurement": "Activity", "setting": "CWR22R [9]", "value": "Active"}, {"measurement": "Activity", "setting": "CWR22R [10]", "value": "Active"}, {"measurement": "Activity", "setting": "[11]", "value": "Non-Toxic"}, {"measurement": "Activity", "setting": "[12]", "value": "Non-Toxic"}, {"measurement": "Activity", "setting": "[13]", "value": "Non-Toxic"}]}
{"smiles": "Cc1ccc(NC(=O)c2cc3cccc(O)c3oc2=N)cc1", "values": [{"measurement": "inhibition", "setting": "[1]", "value": "Active"}, {"measurement": "Activity", "setting": "CWR22R [14]", "value": "Active"}, {"measurement": "Activity", "setting": "[15]", "value": "Non-Toxic"}, {"measurement": "inhibition", "setting": "[2]", "value": "Active"}, {"measurement": "inhibition", "setting": "[3]", "value": "Active"}, {"measurement": "inhibition", "setting": "CWR22R [4]", "value": "Active"}, {"measurement": "inhibition", "setting": "[5]", "value": "Active"}, {"measurement": "Activity", "setting": "[16]", "value": "Non-Toxic"}, {"measurement": "Activity", "setting": "[17]", "value": "Non-Toxic"}, {"measurement": "Activity", "setting": "CWR22R [18]", "value": "Active"}, {"measurement": "Activity", "setting": "[19]", "value": "Non-Toxic"}, {"measurement": "inhibition", "setting": "PC-3", "value": "Active"}, {"measurement": "Activity", "setting": "CWR22R [6]", "value": "inactive"}, {"measurement": "inhibition", "setting": "[7]", "value": "Active"}]}
